Source: ChEMBL document CHEMBL1146074, “Design and synthesis of 1-indol-1-yl-propan-2-ones as inhibitors of human cytosolic phospholipase A2alpha” (J Med Chem, 2006)
Activity calls are given as the source filed them. The rule behind the calls is not given here.

Columns and labels:
[1] = molecular target: T1, Cytosolic phospholipase A2 (Homo sapiens, UniProt P47712); experiment: Inhibition of human isolated cPLA2-alpha by vesicle assay
T1 sequence (P47712 whole entry): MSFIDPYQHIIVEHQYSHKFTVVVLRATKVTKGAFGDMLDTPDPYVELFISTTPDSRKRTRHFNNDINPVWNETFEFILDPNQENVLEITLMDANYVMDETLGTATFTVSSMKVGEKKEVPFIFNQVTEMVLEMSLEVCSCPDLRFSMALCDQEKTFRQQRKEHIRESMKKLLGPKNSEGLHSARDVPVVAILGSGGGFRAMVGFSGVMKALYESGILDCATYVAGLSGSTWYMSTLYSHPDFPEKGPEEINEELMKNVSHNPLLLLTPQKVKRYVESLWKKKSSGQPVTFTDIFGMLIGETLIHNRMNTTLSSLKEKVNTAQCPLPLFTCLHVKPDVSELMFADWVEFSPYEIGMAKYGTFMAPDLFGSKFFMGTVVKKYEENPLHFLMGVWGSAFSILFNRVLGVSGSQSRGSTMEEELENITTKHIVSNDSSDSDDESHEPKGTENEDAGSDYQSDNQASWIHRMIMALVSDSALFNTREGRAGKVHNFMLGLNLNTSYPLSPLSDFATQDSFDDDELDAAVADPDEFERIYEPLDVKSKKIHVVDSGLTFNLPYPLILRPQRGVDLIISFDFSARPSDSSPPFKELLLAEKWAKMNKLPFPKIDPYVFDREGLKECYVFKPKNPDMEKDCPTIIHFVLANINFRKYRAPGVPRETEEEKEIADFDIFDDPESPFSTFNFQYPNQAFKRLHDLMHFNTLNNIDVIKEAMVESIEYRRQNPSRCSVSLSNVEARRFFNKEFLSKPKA
Method in brief: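 Test compounds were at most 10 µM. Arachidonic acid formed was cleaned up by solid-phase extraction and quantified by reversed-phase HPLC with UV at 200 nm. IC50 values are means of at least two independent determinations.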

[2] = molecular target: T1, Cytosolic phospholipase A2; experiment: Inhibition of cPLA2alpha activity assessed by A23187-induced arachidonic acid release in human platelet; assay type: functional
Method in brief: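 Intact human platelets stimulated with calcium ionophore A23187 (1 µM final) for 1 min, with ETYA added to block cyclooxygenase-1 and 12-lipoxygenase. Released arachidonic acid was measured by RP18 HPLC (acetonitrile/10 mM ammonium phosphate pH 7.4, 50:50) with UV at 200 nm, using an internal standard. IC50 values are means of at least two independent determinations.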

[3] = molecular target: T1, Cytosolic phospholipase A2; experiment: Inhibition of cPLA2-alpha activity assessed by TPA-induced arachidonic acid release in human platelet; assay type: functional
Method in brief: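 Intact human platelets stimulated with TPA (2 µM final) for 60 min, with the cyclooxygenase/12-lipoxygenase inhibitor ETYA added. Released arachidonic acid was quantified by RP18 HPLC with UV at 200 nm, using an internal standard. Parallel incubations without TPA were used to calculate specific hydrolysis. IC50 values are means of at least two independent determinations.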

[4] = molecular target: T2, Cytosolic phospholipase A2 (Homo sapiens) (UniProt P47712); experiment: Inhibition of human isolated cPLA2-alpha by vesicle assay at 10 uM
T2 sequence (whole entry): T1 sequence (P47712 whole entry)

[5] = molecular target: T2, Cytosolic phospholipase A2 (Homo sapiens); experiment: Inhibition of cPLA2-alpha activity assessed by A23187-induced arachidonic acid release in human platelet at 10 uM; assay type: functional
Method in brief: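 Intact human platelets, with the dual cyclooxygenase/12-lipoxygenase inhibitor ETYA added, stimulated with calcium ionophore A23187 (1 µM final) for 1 min. Arachidonic acid released was measured by reversed-phase HPLC with UV at 200 nm, using 3-(4-decyloxyphenyl)propanoic acid as internal standard. Percent inhibition was read at 10 µM test compound. Cell lysis was checked by turbidimetry.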

Compound | IC50 [1] [nM] | IC50 [2] [nM] | IC50 [3] [nM] | inhibition [4] | inhibition [5]
CCCCCCCCc1ccc(OCC(=O)Cn2cc(C(C)=O)c3cc(C(=O)O)ccc32)cc1 | 16 | 1000 | 6.4 |  | 
CCCCCCCCCCOc1ccc(OCC(=O)Cn2ccc3cc(C(=O)O)ccc32)cc1 | 20 | 210 | 7.8 |  | 
CCCCCCCCc1ccc(OCC(=O)Cn2ccc3cc(C)ccc32)cc1 |  |  |  | inactive | inactive
CCCCCCCCCCOc1ccc(OCC(=O)COc2ccc(C(=O)O)cc2)cc1 |  | 250 |  |  | 
CCCCCCCCc1ccc(OCC(=O)Cn2cc(C=O)c3cc(C(=O)O)ccc32)cc1 | 16 | 380 | 9.7 |  | 
CCCCCCCCc1ccc(OCC(=O)Cn2cc(Cl)c3cc(C(=O)O)ccc32)cc1 | 110 | 1500 | 120 |  | 
CCCCCCCCc1ccc(OCC(=O)Cn2ccc3ccccc32)cc1 |  |  |  | inactive | 43%
CCCCCCCCc1ccc(OCC(=O)Cn2cc(C(=O)O)c3cc(C(=O)O)ccc32)cc1 | 890 | 6500 | 560 |  | 
CCCCCCCCc1ccc(OCC(=O)Cn2ccc3cc(C(N)=O)ccc32)cc1 | 120 | 770 |  |  | 
CCCCCCCCc1ccc(OCC(=O)Cn2cc(C(=O)O)c3ccccc32)cc1 |  |  |  | 40% | 40%
CCCCCCCCc1ccc(OCC(=O)Cn2ccc3cc(C#N)ccc32)cc1 |  |  |  | 25% | 46%
CCCCCCCCc1ccc(OCC(=O)Cn2c(C(=O)O)cc3ccccc32)cc1 |  | 8000 |  | inactive | 
CCCCCCCCc1ccc(OCC(=O)Cn2cc(C(=O)OC)c3cc(C(=O)O)ccc32)cc1 | 4.9 | 1400 | 1.1 |  | 
CCCCCCCCc1ccc(OCC(=O)Cn2cc(C(C)(C)C)c3cc(C(=O)O)ccc32)cc1 | 340 | 3300 | 230 |  | 
CCCCCCCCc1ccc(OCC(=O)Cn2ccc3cc(Cl)ccc32)cc1 |  |  |  | inactive | inactive
CCCCCCCCCCOc1ccc(OCC(=O)Cn2cc(C(=O)OC)c3cc(C(=O)O)ccc32)cc1 | 4.3 | 570 | 0.9 |  | 
CCCCCCCCc1ccc(OCC(=O)Cn2cc(C#N)c3cc(C(=O)O)ccc32)cc1 | 15 | 370 | 11 |  | 
CCCCCCCCc1ccc(OCC(=O)Cn2ccc3cc(C=O)ccc32)cc1 | 4300 | 4900 |  |  | 
CCCCCCCCc1ccc(OCC(=O)Cn2ccc3ccc(C(=O)O)cc32)cc1 | 1100 | 4700 |  |  | 
CCCCCCCCc1ccc(OCC(=O)Cn2ccc3cc(OC)ccc32)cc1 |  |  |  | inactive | 37%
CCCCCCCCc1ccc(OCC(=O)Cn2ccc3c(C(=O)O)cccc32)cc1 |  |  |  | 40% | 40%
CCCCCCCCc1ccc(OCC(=O)Cn2ccc3cc(C(=O)O)ccc32)cc1 |  | 410 | 18 |  | 
CCCCCCCCc1ccc(OCC(=O)Cn2ccc3cc(C(=O)OC)ccc32)cc1 |  |  |  | 36% | 40%
